Assay results: ChEMBL document CHEMBL4765256, “Structural features and functional activities of benzimidazoles as NOD2 antagonists” (Eur J Med Chem, 2020)
Calls of active or inactive are those of the source. The rule behind the calls is not given here.

Assays:
HEK293 [1] = experiment: Cytotoxicity against human HEK293 cells expressing human NOD1 assessed as reduction in metabolic activity at 20 uM incubated for 18 hrs by MTS assay; type: ADME, cell-based; settings: hek293, 18 h
Procedure, shortened: (§1)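 HEK-Blue NOD1 or NOD2 cells seeded at 1 × 10^4 cells/well in triplicate. Treated 18 h with 20 µM compound or 0.1% DMSO vehicle. Metabolic activity read by MTS (CellTiter 96 AQueous One) and expressed relative to vehicle control. Mean ± SD of three biological replicates.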

HEK293 [2] = experiment: Cytotoxicity against human HEK293 cells expressing human NOD2 assessed as reduction in metabolic activity at 20 uM incubated for 18 hrs by MTS assay; type: ADME, cell-based; settings: hek293, 18 h; procedure, shortened: as §1
[3] = target: T1, Nucleotide-binding oligomerization domain-containing protein 1 (Homo sapiens) (UniProt Q9Y239); experiment: Antagonist activity at human NOD1 expressed in HEK293 cells assessed as reduction in C12-iE-DAP-induced NF-kappaB activation at 10 uM preincubated for 1 hr followed by C12-iE-DAP stimulation and measured after 18 hrs by SEAP reporter gene based spectrophotometric analysis; type: cell-based; settings: time 19.0 hrs
T1 sequence (whole entry): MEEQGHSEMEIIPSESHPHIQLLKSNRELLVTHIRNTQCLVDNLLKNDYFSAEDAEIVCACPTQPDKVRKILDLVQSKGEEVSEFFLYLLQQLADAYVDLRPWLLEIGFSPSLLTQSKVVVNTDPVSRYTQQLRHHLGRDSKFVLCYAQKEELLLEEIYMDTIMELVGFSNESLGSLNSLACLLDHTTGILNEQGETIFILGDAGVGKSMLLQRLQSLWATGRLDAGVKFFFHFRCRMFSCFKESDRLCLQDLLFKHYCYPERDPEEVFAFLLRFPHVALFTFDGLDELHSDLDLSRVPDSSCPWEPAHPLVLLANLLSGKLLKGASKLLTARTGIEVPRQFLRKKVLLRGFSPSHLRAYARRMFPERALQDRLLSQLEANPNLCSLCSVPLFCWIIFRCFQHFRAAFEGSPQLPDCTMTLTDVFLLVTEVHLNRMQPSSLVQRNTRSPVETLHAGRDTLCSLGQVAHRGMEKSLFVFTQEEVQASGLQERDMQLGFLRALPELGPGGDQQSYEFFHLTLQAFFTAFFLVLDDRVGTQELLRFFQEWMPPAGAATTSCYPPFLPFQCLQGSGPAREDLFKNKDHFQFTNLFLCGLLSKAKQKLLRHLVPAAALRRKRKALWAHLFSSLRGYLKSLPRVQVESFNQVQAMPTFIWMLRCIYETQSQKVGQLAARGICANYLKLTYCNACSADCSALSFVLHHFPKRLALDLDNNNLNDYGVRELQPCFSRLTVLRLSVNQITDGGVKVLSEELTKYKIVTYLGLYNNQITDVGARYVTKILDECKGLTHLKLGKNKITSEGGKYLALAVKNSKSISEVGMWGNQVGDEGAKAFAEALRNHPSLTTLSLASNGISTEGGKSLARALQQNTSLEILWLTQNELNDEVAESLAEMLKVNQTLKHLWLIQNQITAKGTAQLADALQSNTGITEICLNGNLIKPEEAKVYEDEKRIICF
Procedure, shortened: (§2)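 HEK-Blue NOD1 or NOD2 reporter cells (5 × 10^5 cells/mL, passages 7–12) pre-treated 1 h with 10 µM compound. Then 100 nM C12-iE-DAP (NOD1) or 2 µM MDP (NOD2) for 18 h at 37 °C, 5% CO2. Secreted SEAP read at 620 nm. DMSO ≤0.1% vehicle control. Duplicates, three biological replicates.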

[4] = target: T2, Nucleotide-binding oligomerization domain-containing protein 2 (Homo sapiens, UniProt Q9HC29); experiment: Antagonist activity at human NOD2 expressed in HEK293 cells assessed as reduction in MDP-induced NF-kappaB activation at 10 uM preincubated for 1 hr followed by MDP stimulation and measured after 18 hrs by SEAP reporter gene based spectrophotometric analysis; type: cell-based; settings: time 19.0 hrs; procedure, shortened: as §2
T2 sequence (Q9HC29 whole entry, the tested form may be a part): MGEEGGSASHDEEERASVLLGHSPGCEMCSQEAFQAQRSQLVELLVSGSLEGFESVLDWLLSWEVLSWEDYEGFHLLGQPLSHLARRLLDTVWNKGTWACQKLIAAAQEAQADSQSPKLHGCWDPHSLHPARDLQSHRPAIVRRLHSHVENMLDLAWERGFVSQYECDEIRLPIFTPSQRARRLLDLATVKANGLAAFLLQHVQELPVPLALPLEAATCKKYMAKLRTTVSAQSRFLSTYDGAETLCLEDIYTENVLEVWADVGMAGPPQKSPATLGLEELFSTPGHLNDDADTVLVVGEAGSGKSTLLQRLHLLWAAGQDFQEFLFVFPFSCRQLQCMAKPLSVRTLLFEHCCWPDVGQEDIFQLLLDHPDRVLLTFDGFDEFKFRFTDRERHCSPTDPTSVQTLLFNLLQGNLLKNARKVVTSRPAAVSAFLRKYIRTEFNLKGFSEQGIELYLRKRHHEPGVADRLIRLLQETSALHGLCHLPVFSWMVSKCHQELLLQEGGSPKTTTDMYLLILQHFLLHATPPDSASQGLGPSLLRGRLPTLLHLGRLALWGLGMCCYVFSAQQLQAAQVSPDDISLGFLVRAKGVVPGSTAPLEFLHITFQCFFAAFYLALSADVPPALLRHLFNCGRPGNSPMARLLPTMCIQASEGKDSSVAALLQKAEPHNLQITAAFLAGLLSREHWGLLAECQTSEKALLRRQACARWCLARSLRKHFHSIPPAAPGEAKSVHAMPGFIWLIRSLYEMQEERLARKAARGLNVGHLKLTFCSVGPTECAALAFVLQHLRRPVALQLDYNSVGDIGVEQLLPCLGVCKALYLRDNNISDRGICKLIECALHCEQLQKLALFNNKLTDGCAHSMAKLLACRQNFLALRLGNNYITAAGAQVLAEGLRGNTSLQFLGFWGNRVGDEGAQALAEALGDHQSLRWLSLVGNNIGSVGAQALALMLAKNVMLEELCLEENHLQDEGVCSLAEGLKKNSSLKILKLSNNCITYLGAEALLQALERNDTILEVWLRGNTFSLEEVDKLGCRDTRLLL

[5] = target: T3, Nucleotide-binding oligomerization domain-containing protein 1 (Homo sapiens, UniProt Q9Y239); experiment: Antagonist activity at human NOD1 expressed in HEK293 cells assessed as reduction in C12-iE-DAP-induced NF-kappaB activation preincubated for 1 hr followed by C12-iE-DAP stimulation and measured after 18 hrs by SEAP reporter gene based spectrophotometric analysis; type: cell-based
T3 sequence (Q9Y239 whole entry): T1 sequence (whole entry)

[6] = target: T2, Nucleotide-binding oligomerization domain-containing protein 2; experiment: Antagonist activity at human NOD2 expressed in HEK293 cells assessed as reduction in MDP-induced NF-kappaB activation preincubated for 1 hr followed by MDP stimulation and measured after 18 hrs by SEAP reporter gene based spectrophotometric analysis; type: cell-based; settings: read-out: IC50
Procedure, shortened: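 Dose–response in HEK-Blue NOD2 and NOD1 cells (5 × 10^5 cells/mL): 1 h pre-treatment with 0.3125–20 µM antagonist, then 2 µM MDP or 100 nM C12-iE-DAP respectively, 18 h incubation. SEAP absorbance read at 620 nm. IC50 fitted by non-linear regression. Duplicates, three biological replicates, DMSO ≤0.1%.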

THP-1 [7] = experiment: Antagonist activity at NOD in human THP-1 cells assessed as increase in IL-8 secretion at 20 uM; type: cell-based
Procedure, shortened: (§3)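 THP-1 cells at 10^6 cells/mL in RPMI 1640 with 10% heat-inactivated FCS, passages 3–12, exposed to 20 µM compound alone (no NOD agonist). IL-8 and TNF-α in cell-free supernatants measured by sandwich ELISA, reported in pg/mL. Detection limits were 15.6 pg/mL for IL-8 and 4 pg/mL for TNF-α. DMSO vehicle control, not above 0.2% final.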

THP-1 [8] = experiment: Antagonist activity at NOD in human THP-1 cells assessed as increase in TNF-alpha secretion at 20 uM; type: cell-based; procedure, shortened: as §3
THP-1 [9] = experiment: Cytotoxicity against human THP-1 cells assessed as […] dehydrogenase leakage at 20 uM incubated for 18 hrs; type: cell-based; settings: thp-1, 18 h
Procedure, shortened: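 THP-1 cells treated 18 h with compound at up to 20 µM. Lactate dehydrogenase released into cell-free supernatant measured with a colorimetric kit, results given as OD.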

[10] = target: T1, Nucleotide-binding oligomerization domain-containing protein 1 (Homo sapiens); experiment: Antagonist activity at NOD1 in human THP-1 cells assessed as reduction in C12-iE-DAP-induced IL-8 secretion at 20 uM preincubated for 1 hr followed by C12-iE-DAP stimulation and measured after 20 hrs by ELISA; type: cell-based; settings: filed as antagonist, time 21.0 hrs
Procedure, shortened: (§4)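 THP-1 cells at 10^6 cells/mL in 24-well cultures, passages 3–12. Pre-treated 1 h with 20 µM compound, then 10 µM MDP (NOD2) or 10 µM C12-iE-DAP (NOD1) added, 20 h at 37 °C, 5% CO2. Triplicate wells, DMSO ≤0.2% as vehicle control. Supernatant IL-8 by sandwich ELISA, detection limit 15.6 pg/mL. Mean ± SD of duplicates from three independent experiments, Dunnett test.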

[11] = target: T2, Nucleotide-binding oligomerization domain-containing protein 2; experiment: Antagonist activity at NOD2 in human THP-1 cells assessed as reduction in MDP-induced IL-8 secretion at 20 uM preincubated for 1 hr followed by MDP stimulation and measured after 20 hrs by ELISA; type: cell-based; settings: filed as antagonist, time 21.0 hrs; procedure, shortened: as §4
THP-1 [12] = experiment: Antagonist activity at NOD1/TLR4 in human THP-1 cells assessed as reduction in C12-iE-DAP/LPS-induced TNF-alpha secretion at 20 uM preincubated for 1 hr followed by C12-iE-DAP/LPS stimulation and measured after 20 hrs by ELISA; type: cell-based; settings: time 21.0 hrs
Procedure, shortened: (§5)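 Synergy setting in THP-1 cells: 1 h pre-treatment with 20 µM compound, then 10 µM MDP or C12-iE-DAP plus 1 ng/mL E. coli O127:B8 LPS for 20 h. Supernatant TNF-α by sandwich ELISA, detection limit 4 pg/mL. DMSO vehicle ≤0.2%. Duplicates from three independent experiments, mean ± SD, Dunnett test against agonist+LPS-treated cells.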

THP-1 [13] = experiment: Antagonist activity at NOD2/TLR4 in human THP-1 cells assessed as reduction in MDP/LPS-induced TNF-alpha secretion at 20 uM preincubated for 1 hr followed by MDP/LPS stimulation and measured after 20 hrs by ELISA; type: cell-based; settings: filed as antagonist, time 21.0 hrs; procedure, shortened: as §5

Structure (SMILES) | Activity (HEK293 [1]) | Activity (HEK293 [2]) | Activity ([3]; filed as antagonist) | Activity ([4]; filed as antagonist) | IC50 [5] | IC50 [6] | Activity [3] | Activity [4] | Activity (THP-1 [7]) | Activity (THP-1 [8]) | Activity (THP-1 [9]) | Activity [10] | Activity [11] | Activity (THP-1 [12]) | Activity (THP-1 [13])
O=C(CCc1nc2ccccc2n1CC(=O)Nc1ccc2c(c1)CCC2)Nc1ccccc1 | Non-Toxic | Non-Toxic | Active | Active | 12.4 µM | 8.8 µM | – | – | – | – | – | – | – | – | –
O=C(Cc1ccncc1)NCCc1nc2ccccc2n1CC(=O)Nc1ccc2c(c1)CCC2 | Non-Toxic | Non-Toxic | – | – | 42.3 µM | 25.9 µM | inactive | inactive | – | – | – | – | – | – | –
CN(CCc1nc2ccccc2n1CC(=O)Nc1ccc2c(c1)CCC2)S(=O)(=O)c1ccccc1 | Non-Toxic | Non-Toxic | – | – | 2.56 µM | 0.63 µM | – | – | – | – | – | – | – | – | –
O=C(Cn1c(CCNCc2ccccc2)nc2ccccc21)Nc1ccc2c(c1)CCC2 | Toxic | Toxic | Active | Active | 30.7 µM | 4.76 µM | – | – | – | – | – | – | – | – | –
CN(C)c1cccc2c(S(=O)(=O)N(C)CCc3nc4ccccc4n3CC(=O)Nc3ccc4c(c3)CCC4)cccc12 | Non-Toxic | Non-Toxic | – | – | 3.08 µM | > 20 µM | – | – | – | – | – | – | – | – | –
O=C(Cn1c(CNC(=O)c2ccccc2)nc2ccccc21)Nc1ccc2c(c1)CCC2 | Non-Toxic | Non-Toxic | – | – | – | – | inactive | inactive | – | – | – | – | – | – | –
CC(C)(C)OC(=O)N1CCC(C(=O)NCCc2nc3ccccc3n2CC(=O)Nc2ccc3c(c2)CCC3)CC1 | Non-Toxic | Non-Toxic | Active | Active | 13.3 µM | 10.6 µM | – | – | – | – | – | – | – | – | –
CN(C)c1cccc2c(S(=O)(=O)NCCc3nc4ccccc4n3CC(=O)Nc3ccc4c(c3)CCC4)cccc12 | Non-Toxic | Non-Toxic | Active | Active | 2.68 µM | 6.2 µM | – | – | inactive | inactive | Non-Toxic | Active | Active | inactive | Active
O=C(Cn1c(CCCNS(=O)(=O)c2ccccc2)nc2ccccc21)Nc1ccc2c(c1)CCC2 | Non-Toxic | Non-Toxic | – | – | 9.25 µM | 5.12 µM | – | – | – | – | – | – | – | – | –
